In ChEMBL document CHEMBL4145619, “Computer-Assisted Discovery of Retinoid X Receptor Modulating Natural Products and Isofunctional Mimetics” (J Med Chem, 2018):
pEC50: −log10 of the molar value. Calls of active or inactive are those of the source. The calls are words filed in the database; no cut-off is given here.

How the values were obtained:
Assay type in all cases: cell-based
[1] = biological target: T1, Retinoic acid receptor RXR-alpha (Homo sapiens) (UniProt P19793); assay: Transactivation of human Gal4-fused RXRalpha LBD expressed in HEK293T cells at 50 uM after 12 to 14 hrs by dual-glo luciferase assay
T1 sequence (whole entry): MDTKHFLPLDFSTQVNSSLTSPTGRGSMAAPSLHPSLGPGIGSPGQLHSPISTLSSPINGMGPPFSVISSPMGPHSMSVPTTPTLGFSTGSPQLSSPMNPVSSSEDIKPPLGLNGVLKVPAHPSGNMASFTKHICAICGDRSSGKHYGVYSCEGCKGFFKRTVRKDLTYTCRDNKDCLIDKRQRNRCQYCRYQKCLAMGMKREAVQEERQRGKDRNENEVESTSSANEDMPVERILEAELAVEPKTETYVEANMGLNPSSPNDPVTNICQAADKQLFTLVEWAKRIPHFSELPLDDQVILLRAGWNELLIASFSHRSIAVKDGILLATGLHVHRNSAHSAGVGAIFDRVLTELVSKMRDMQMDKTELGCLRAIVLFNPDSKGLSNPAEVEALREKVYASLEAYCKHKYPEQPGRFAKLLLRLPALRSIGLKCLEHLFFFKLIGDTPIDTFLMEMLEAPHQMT

[2] = biological target: T2, Retinoic acid receptor RXR-gamma (Homo sapiens) (UniProt P48443); assay: Transactivation of human Gal4-fused RXRgamma LBD expressed in HEK293T cells after 12 to 14 hrs by dual-glo luciferase assay relative to bexarotene
T2 sequence (whole entry): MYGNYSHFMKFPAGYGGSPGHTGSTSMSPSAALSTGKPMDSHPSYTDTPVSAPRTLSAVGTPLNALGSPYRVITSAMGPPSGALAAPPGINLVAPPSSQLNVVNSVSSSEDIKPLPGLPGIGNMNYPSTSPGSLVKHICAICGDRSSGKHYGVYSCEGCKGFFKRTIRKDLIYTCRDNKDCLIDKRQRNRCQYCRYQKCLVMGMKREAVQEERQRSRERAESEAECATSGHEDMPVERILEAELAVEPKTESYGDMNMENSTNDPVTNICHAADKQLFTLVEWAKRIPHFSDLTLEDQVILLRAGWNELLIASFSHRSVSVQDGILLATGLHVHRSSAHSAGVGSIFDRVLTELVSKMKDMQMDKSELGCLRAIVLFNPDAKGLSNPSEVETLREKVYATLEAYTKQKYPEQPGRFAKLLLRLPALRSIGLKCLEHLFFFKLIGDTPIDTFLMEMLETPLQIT

[3] = biological target: T3, Retinoic acid receptor RXR-gamma (Homo sapiens, UniProt P48443); assay: Transactivation of human Gal4-fused RXRgamma LBD expressed in HEK293T cells after 12 to 14 hrs by dual-glo luciferase assay
T3 sequence (P48443 whole entry): T2 sequence (whole entry)
Summary of the method: (§1)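 Gal4-hybrid reporter gene assay in HEK293T cells with the RXRα, RXRβ or RXRγ construct. Dose–response curves give EC50 and fold activation as mean ± SEM from n ≥ 4 independent experiments in duplicate.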

[4] = biological target: T4, Retinoic acid receptor RXR-beta (Homo sapiens) (UniProt P28702); assay: Transactivation of human Gal4-fused RXRbeta LBD expressed in HEK293T cells after 12 to 14 hrs by dual-glo luciferase assay relative to bexarotene
T4 sequence (whole entry): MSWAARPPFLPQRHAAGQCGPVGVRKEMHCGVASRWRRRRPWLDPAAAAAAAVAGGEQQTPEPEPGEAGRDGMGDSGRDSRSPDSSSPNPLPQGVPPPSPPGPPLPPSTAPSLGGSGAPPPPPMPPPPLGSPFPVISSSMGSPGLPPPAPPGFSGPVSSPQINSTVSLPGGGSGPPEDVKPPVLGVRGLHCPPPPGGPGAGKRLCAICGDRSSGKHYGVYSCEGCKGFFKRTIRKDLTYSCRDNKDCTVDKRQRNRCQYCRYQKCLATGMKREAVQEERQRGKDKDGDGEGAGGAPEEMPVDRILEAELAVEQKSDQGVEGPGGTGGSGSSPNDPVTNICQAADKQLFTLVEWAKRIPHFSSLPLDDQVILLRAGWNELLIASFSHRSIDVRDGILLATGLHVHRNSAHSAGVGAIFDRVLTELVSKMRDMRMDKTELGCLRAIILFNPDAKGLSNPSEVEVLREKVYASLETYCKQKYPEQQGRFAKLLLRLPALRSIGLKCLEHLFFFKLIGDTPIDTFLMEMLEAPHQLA

[5] = biological target: T5, Retinoic acid receptor RXR-beta (Homo sapiens, UniProt P28702); assay: Transactivation of human Gal4-fused RXRbeta LBD expressed in HEK293T cells after 12 to 14 hrs by dual-glo luciferase assay; summary of the method: as §1
T5 sequence (P28702 whole entry): T4 sequence (whole entry)

[6] = biological target: T1, Retinoic acid receptor RXR-alpha (Homo sapiens); assay: Transactivation of human Gal4-fused RXRalpha LBD expressed in HEK293T cells after 12 to 14 hrs by dual-glo luciferase assay relative to bexarotene
[7] = biological target: T6, Retinoic acid receptor RXR-alpha (Homo sapiens, UniProt P19793); assay: Transactivation of human Gal4-fused RXRalpha LBD expressed in HEK293T cells after 12 to 14 hrs by dual-glo luciferase assay; summary of the method: as §1
T6 sequence (P19793 whole entry): T1 sequence (whole entry)

[8] = biological target: T2, Retinoic acid receptor RXR-gamma (Homo sapiens); assay: Transactivation of human Gal4-fused RXRgamma LBD expressed in HEK293T cells at 50 uM after 12 to 14 hrs by dual-glo luciferase assay
[9] = biological target: T7, Retinoid X receptor (Homo sapiens) (UniProt P28702+P48443+P19793); assay: Transactivation of RXR in human HepG2 cells assessed as induction of apoE mRNA expression at 30 uM after 8 hrs by qRT-PCR analysis
Summary of the method: (§2)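 HepG2 cells were treated and ABCA1 or ApoE mRNA levels measured. Results are given as mean fold induction versus 0.1% DMSO vehicle ± SEM, n = 3. Significance was set at p < 0.05, 0.01 or 0.001.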

[10] = biological target: T7, Retinoid X receptor (Homo sapiens); assay: Transactivation of RXR in human HepG2 cells assessed as induction of ABCA1 mRNA expression at 30 uM after 8 hrs by qRT-PCR analysis; summary of the method: as §2
[11] = biological target: T8, Peroxisome proliferator-activated receptor gamma (Homo sapiens) (UniProt P37231); assay: Transactivation of human Gal4-fused PPARgamma LBD expressed in HEK293T cells at 30 uM after 12 to 14 hrs by dual-glo luciferase assay
T8 sequence (whole entry): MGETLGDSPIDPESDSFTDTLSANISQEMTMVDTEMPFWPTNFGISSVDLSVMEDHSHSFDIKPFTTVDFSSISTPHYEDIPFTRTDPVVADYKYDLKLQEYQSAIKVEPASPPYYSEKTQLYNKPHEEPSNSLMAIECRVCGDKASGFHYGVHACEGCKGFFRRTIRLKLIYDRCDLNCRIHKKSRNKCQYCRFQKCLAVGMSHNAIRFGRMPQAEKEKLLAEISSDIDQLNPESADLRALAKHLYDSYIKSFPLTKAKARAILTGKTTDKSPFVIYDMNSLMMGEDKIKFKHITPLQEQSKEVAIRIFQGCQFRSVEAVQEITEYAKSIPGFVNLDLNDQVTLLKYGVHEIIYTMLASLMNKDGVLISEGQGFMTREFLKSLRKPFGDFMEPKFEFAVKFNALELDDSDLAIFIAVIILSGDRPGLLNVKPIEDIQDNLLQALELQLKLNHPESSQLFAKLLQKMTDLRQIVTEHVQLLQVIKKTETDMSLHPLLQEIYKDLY
Summary of the method: (§3)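 Single-concentration selectivity profiling in Gal4-hybrid reporter gene assays in HEK293T cells. Each nuclear receptor construct (RAR, PPAR, LXR, FXR, CAR, VDR, PXR, RXR) was tested at 30 μM.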

HepG2 = assay: Cytotoxicity against human HepG2 cells assessed as reduction in cell viability up to 100 uM after 48 hrs by WST1 assay; settings: hepg2, 48 h
[12] = biological target: T1, Retinoic acid receptor RXR-alpha (Homo sapiens); assay: Transactivation of human Gal4-fused RXRalpha LBD expressed in HEK293T cells at 30 uM after 12 to 14 hrs by dual-glo luciferase assay; summary of the method: as §3
[13] = biological target: T4, Retinoic acid receptor RXR-beta (Homo sapiens); assay: Transactivation of human Gal4-fused RXRbeta LBD expressed in HEK293T cells at 50 uM after 12 to 14 hrs by dual-glo luciferase assay
[14] = biological target: T7, Retinoid X receptor (Homo sapiens); assay: Transactivation of RXR in human HepG2 cells assessed as induction of ABCA1 mRNA expression at 10 uM after 8 hrs by qRT-PCR analysis; summary of the method: as §2
[15] = biological target: T7, Retinoid X receptor (Homo sapiens); assay: Transactivation of RXR in human HepG2 cells assessed as induction of apoE mRNA expression at 10 uM after 8 hrs by qRT-PCR analysis; summary of the method: as §2

Structure (SMILES) | fold change (FC) [2] | pEC50 [3] | fold change (FC) [4] | pEC50 [5] | fold change (FC) [6] | pEC50 [7] | other results
CCC(C)[C@@H]1C(=O)/C(=C(/O)[C@@H]2[C@@H]3[C@H](C)C[C@H](C)C[C@@H]3C=C[C@@H]2[C@]2(C)O[C@H]2C)C(=O)N1C (some centres undefined) | – | – | – | – | – | – | Activity [1]: inactive
Cc1ccc(-n2c(C)c(C)c3c2CCC(F)(F)C3)cc1O | 11 | 4.57 | 30 | 4.86 | 26 | 4.63 | –
Cc1c2c(n(-c3ccc(CCCC(=O)O)cc3)c1C)CCC(F)(F)C2 | 7 | 5.60 | 64 | 5.66 | 56 | 5.04 | –
Cc1ccc(C)n1-c1ccc(CCCC(=O)O)cc1 | 11 | 4.61 | 48 | 5.18 | 31 | 5.37 | –
Cc1ccc(C)n1-c1ccc(SCC(=O)O)cc1 | – | – | – | < 4.52 | – | < 4.52 | Activity [8]: inactive
CC(C)c1ccc2c(c1)CC[C@H]1[C@](C)(C(=O)O)CCC[C@]21C [DEHYDROABIETIC ACID] | 6 | 4.38 | 6 | 4.38 | 9 | 4.38 | Activity [9]: Active; Activity [10]: Active; Activity [11]: Active; Activity (HepG2): Toxic; Activity [12]: Active
Cc1c2c(n(C[C@H]3CC[C@H](C(=O)O)CC3)c1C)CCC(F)(F)C2 | 18 | 4.30 | 99 | 4.57 | 69 | 4.62 | –
C/C=C/c1ccc2c(c1)[C@@H](C)[C@H](c1ccc(O)cc1)O2 | – | – | – | – | – | – | Activity [1]: inactive
Cc1ccc(C)n1C(CC1CCCC1)C(=O)O (centres undefined) | – | – | – | – | – | – | Activity [13]: inactive; Activity [1]: inactive; Activity [8]: inactive
CC(C)=C(C)c1ccc(-c2cnc(CCC(=O)O)o2)cc1 | 2 | 4.85 | 3.2 | 4.80 | 2.8 | 5.10 | –
C=C[C@@]1(C)CC[C@H]2C(=CC[C@@H]3[C@]2(C)CCC[C@@]3(C)C(=O)O)C1 [ISOPIMARIC ACID] | 7 | 4.48 | 7 | 4.49 | 13 | 4.59 | Activity [9]: Active; Activity [10]: Active; Activity (HepG2): Toxic; Activity [12]: Active
Cc1c2c(n(-c3ccc(CC(=O)O)cc3)c1C)CCC(F)(F)C2 | 44 | – | 121 | – | 69 | – | Activity [14]: Active; Activity [15]: Active
